Source: PubChem
KCNK9 inh: KCNK9 potassium channel inhibitors, primary screen, HEK293 cells, thallium flux; actives 1.2% (n = 310,000); FluxOR thallium flux fluorescence; stronger effect = lower value; B-score at 10 µM; AID 488922, 2010; Potassium channel subfamily K member 9 (Homo sapiens), Q9NPC2;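 active = ratio B-score over 3 SD below the library mean, with starting fluorescence within 5 SD of its mean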;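 also: negative B-score means less thallium flux so channel inhibition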
KCNQ1 block: inhibitors of human KCNQ1 channel, primary screen, cell-based, thallium flux, high-throughput; actives 1.3% (n = 310,000); Potassium voltage-gated channel subfamily KQT member 1 (Homo sapiens), P51787; CHO-K1 KCNQ1, FluxOR thallium flux fluorescence; stronger effect = higher value; B-score at 10 µM;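 active = compounds whose thallium flux B-score, printed positive for inhibition, exceeds three library SD while starting fluorescence stays within three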;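 also: channel opened by potassium depolarization with thallium stimulus after 20 min compound exposure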
KCC2 mod: KCC2 cotransporter modulators, thallium flux, primary screen, cell-based, HEK293 KCC2, FluoZin-2 fluorescence, MLSMR | KCC2 cells, thallium flux FluoZin-2 fluorescence | actives 2.2% (n = 190,000) | Solute carrier family 12 member 5 (Homo sapiens), Q9H2X9 | B-score of Tl+ flux slope (higher = more flux/activation; lower = inhibition) at 10 µM;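 active = thallium flux slope and its plate-corrected score both differing from the plate sample mean at a set confidence after two filtering rounds, in either direction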;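 also: slope of fluorescence scaled to starting intensity during 10 to 20 s after thallium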
Target sequence (Q9H2X9 whole entry, looked up): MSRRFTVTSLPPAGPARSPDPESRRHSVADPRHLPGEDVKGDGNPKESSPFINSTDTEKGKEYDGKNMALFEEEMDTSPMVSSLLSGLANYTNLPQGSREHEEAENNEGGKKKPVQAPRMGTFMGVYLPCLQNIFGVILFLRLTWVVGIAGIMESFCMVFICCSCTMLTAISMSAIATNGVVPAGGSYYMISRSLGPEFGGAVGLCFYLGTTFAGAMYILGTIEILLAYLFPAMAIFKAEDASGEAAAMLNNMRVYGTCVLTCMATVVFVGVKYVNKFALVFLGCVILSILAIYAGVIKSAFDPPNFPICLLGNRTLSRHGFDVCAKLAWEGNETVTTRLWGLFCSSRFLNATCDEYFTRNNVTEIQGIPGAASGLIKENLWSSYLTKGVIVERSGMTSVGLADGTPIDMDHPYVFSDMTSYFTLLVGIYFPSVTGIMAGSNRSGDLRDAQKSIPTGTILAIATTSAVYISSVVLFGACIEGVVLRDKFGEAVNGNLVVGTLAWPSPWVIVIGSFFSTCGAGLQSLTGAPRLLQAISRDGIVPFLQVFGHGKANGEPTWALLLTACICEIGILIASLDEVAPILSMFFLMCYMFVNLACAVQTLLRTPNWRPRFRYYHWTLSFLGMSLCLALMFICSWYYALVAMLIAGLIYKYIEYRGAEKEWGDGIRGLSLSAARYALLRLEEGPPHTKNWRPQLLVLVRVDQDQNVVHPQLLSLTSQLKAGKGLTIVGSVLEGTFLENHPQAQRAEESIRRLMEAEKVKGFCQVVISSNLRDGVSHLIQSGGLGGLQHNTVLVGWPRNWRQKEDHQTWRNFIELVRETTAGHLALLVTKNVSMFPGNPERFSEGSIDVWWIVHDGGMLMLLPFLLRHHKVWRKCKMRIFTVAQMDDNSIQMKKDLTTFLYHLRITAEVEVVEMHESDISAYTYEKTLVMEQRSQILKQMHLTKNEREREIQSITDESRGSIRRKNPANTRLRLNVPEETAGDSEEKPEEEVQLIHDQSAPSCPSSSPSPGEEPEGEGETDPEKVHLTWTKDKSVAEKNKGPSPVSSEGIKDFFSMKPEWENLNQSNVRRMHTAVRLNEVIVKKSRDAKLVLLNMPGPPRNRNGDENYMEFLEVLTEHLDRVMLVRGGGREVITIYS
hERG rescue: hERG rescue from dofetilide block, primary screen, cell-based, CHO-hERG, FluxOR thallium flux, dofetilide IC70 | activation (rescue from dofetilide block), less the hit threshold, % at 10 µM | dofetilide IC70 present | actives 0.51% (n = 310,000) | Voltage-gated inwardly rectifying potassium channel KCNH2 (Homo sapiens), Q12809 | AID 1511, 2009;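 active = activation above the mean of controls blocked by dofetilide plus 5 SD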;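 also: thallium influx through hERG after potassium depolarization seen as dye fluorescence rise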
KCNQ1 act: potentiators or activators of KCNQ1 channel, primary screen, cell-based, thallium flux, high-throughput | Potassium voltage-gated channel subfamily KQT member 1 (Homo sapiens), P51787 | CHO-K1 KCNQ1, thallium flux FluxOR fluorescence; stronger effect = higher value | B-score at 10 µM | actives 0.35% (n = 310,000) | AID 2648, 2010;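 active = fluorescence ratio B-score, a plate-corrected score, at least three library SD, with initial intensity B-score within 5 SD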
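Material: CHO-K1 cells stably expressing KCNQ1. Medium: assay buffer for compound exposure, DMSO matched across wells. Reagent: K+/Tl+ depolarizing stimulus. Compound dosing: single-concentration screen. Times: 37 °C overnight plating, 90-min dark dye load, 20-min compound pretreatment. Technique: FluxOR Tl+ flux fluorescence.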
KCNK3 block: human KCNK3 channel inhibitors, primary screen, CHO cells, FluxOR thallium flux, B-score; FluxOR fluorescence; stronger effect = lower value; AID 602410, 2012; Potassium channel subfamily K member 3 (Homo sapiens), O14649; B-score at 10 µM; actives 0.84% (n = 340,000);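 active = B-score under library mean minus 4 SD, starting fluorescence ratio at most library mean plus 5 SD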;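 also: more negative B-score means stronger inhibition of thallium flux through KCNK3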
Of the large screens only hits and unclear results are named; the others gave an inactive call. Hits are enriched below; roughly 4.1% of the tested compounds scored in any of these assays.

O=C1/C(=C\c2ccccc2)SC(=S)N1CCC(=O)N1CCCCC1CCO (centres undefined)	none (no result: KCC2 mod)
CCC1CCCCN1C(=O)c1cccc(S(=O)(=O)Nc2cc(C(F)(F)F)ccc2Cl)c1 (centres undefined)	KCNQ1 block 7
CCCC(=O)NC1=C(Cl)C(=O)c2ccccc2C1=O	KCNK3 block -9.3 (no result: KCNK9 inh, KCNQ1 block, KCC2 mod, hERG rescue, KCNQ1 act)
O=c1c(-c2cccc3ccccc23)[n+]([O-])c2ccccc2n1O	hERG rescue 9.5
Clc1cc2cccnc2c2ncccc12	none (no result: KCNK9 inh, KCNQ1 block, KCC2 mod, hERG rescue, KCNQ1 act)
COc1ccc(-c2noc(N3CCC(C(=O)Nc4cccc(OC)c4)CC3)n2)cc1	none (no result: KCC2 mod)
Cc1cc(C(=O)Cn2nnc(-c3ccc(Cl)cc3)n2)c(C)n1CC1CCCO1 (centres undefined)	none
COc1ccc(NC2CCCN(C(=O)COc3ccc(Cl)cc3C)C2)cc1OC (centres undefined)	none (no result: KCC2 mod)
Cc1nn(C(C)(C)C)c(OC(=O)c2ccc3c(c2)OCO3)c1S(=O)(=O)c1ccccc1	KCNK3 block -10
Cc1ccccc1OCc1nc2ccccc2c(=O)n1/N=C/c1ccco1	KCNK9 inh -6.91
CCOC(=O)Cc1csc(NC(=O)c2cc(C)cc(C)c2)n1	none
O=C(Cc1ccsc1)N1CCc2c([nH]c3ccccc23)C1c1ccccn1 (centres undefined)	none (no result: KCC2 mod)
Cc1ccc(C#CC[N+]2(CC#Cc3ccc(C)cc3)CCCCC2)cc1	KCNQ1 block 12
O=C(NC1CCN(Cc2ccccc2)CC1)C1CCN(S(=O)(=O)c2cccc3nsnc23)CC1	none
Cc1ccc(-n2ncc3c(=O)n(CC(=O)N4CCN(c5ccccc5F)CC4)cnc32)cc1C	KCNQ1 act 7
F[B-](F)(F)c1cnc2ccccc2c1	none (no result: KCNK9 inh, KCNQ1 block, KCC2 mod, hERG rescue, KCNQ1 act)
COc1ccc(CCN=C(NS(=O)(=O)c2ccccc2)c2ccccc2)cc1OC	hERG rescue 12
O=c1c2ccc(Cl)cc2nc(-c2cccc(C(F)(F)F)c2)n1O	hERG rescue 75, KCNQ1 act 136 (no result: KCC2 mod)
O=C(Nc1ccc(Cl)cc1)Nn1cnnc1	hERG rescue 5.7 (no result: KCC2 mod)
CC(=O)N1N=C(c2cccc([N+](=O)[O-])c2)OC1c1ccc(Br)cc1 (centres undefined)	KCNK9 inh -7
CN1CCN(S(=O)(=O)c2ccc3c(c2)NC(=O)CS3)CC1	none (no result: KCC2 mod)
Cc1ccc(C(=O)Nc2nc(-c3ccccn3)cs2)o1	none
COc1ccc(S(=O)(=O)N2Cc3ccccc3CC2C(=O)O)cc1OC (centres undefined)	none
O=S(=O)(c1ccc(Cl)cc1)c1nc(-c2ccccc2F)oc1NCCCN1CCOCC1	none (no result: KCC2 mod)
COc1ccc(NC(=O)CS(=O)c2ccc(Cl)c(Cl)c2)cc1 (centres undefined)	none (no result: KCC2 mod)
COC(=O)c1ccc(NC(=O)Nc2ccc(F)cc2)cc1	KCNQ1 block 6
COCCCNC(=O)/C(C#N)=C/c1c(N2CCN(C)CC2)nc2ccccn2c1=O	none (no result: KCC2 mod)
Cn1c(=O)c(NCCO)c2c3c(cccc31)C(=O)c1ccccc1-2	KCNQ1 block 25
Cc1ccc(C(=O)N2CC(=O)NC(=O)C2)cc1	hERG rescue 5.3 (no result: KCC2 mod)
COC(=O)[C@@]12CCCCN1[C@H](c1ccc(-c3ccccc3)cc1)[C@@H]1C(=O)N(C)C(=O)[C@@H]12	none (no result: KCC2 mod)
COc1cccc(C(=O)NCc2ccc3c(c2)OCO3)c1	none (no result: KCC2 mod)
O=c1c2cc(Cl)ccc2nc(-c2ccc([N+](=O)[O-])cc2)n1O	KCC2 mod 49, hERG rescue 21, KCNQ1 act 13
CCCOc1ccc(/C=C/C(=O)Nc2ccc([N+](=O)[O-])cc2)cc1	KCNQ1 block 7 (no result: KCC2 mod)
Cc1oc(C)c2c(=O)ccc3c(c12)OC(N)=C(C#N)C3c1ccccc1Cl (centres undefined)	KCNQ1 block 6
COc1cccc(NC(=S)N(CCCN2CCC(C)CC2)Cc2cccs2)c1	none
CC(NC(=O)CSCc1ccc(Br)cc1)c1ccccc1 (centres undefined)	none
O=C(COC(=O)c1ccco1)NC12CC3CC(CC(C3)C1)C2	none (no result: KCNK9 inh, KCNQ1 block, KCC2 mod, hERG rescue, KCNQ1 act)
CCOC(=O)COn1c(-c2cccc(Cl)c2)nc2ccc([N+](=O)[O-])cc21	KCNQ1 block 6
COc1ccc(/C=N/NC(=O)CSc2ccccc2)cc1OC	none
CC1CCCCN1C(=O)COc1ccc(S(=O)(=O)N2CCCC2)cc1[N+](=O)[O-] (centres undefined)	none (no result: KCNK9 inh, KCNQ1 block, KCC2 mod, hERG rescue, KCNQ1 act)
CCN(CC)c1ccc2c(-c3ccc(S(=O)(=O)O)cc3S(=O)(=O)[O-])c3ccc(=[N+](CC)CC)cc-3oc2c1	KCNQ1 block 25 (no result: KCC2 mod)
CC1(c2nnc(-c3cccc(Cl)c3)o2)CC(c2ccc(Br)cc2)=NO1 (centres undefined)	none (no result: KCC2 mod)
CCc1ccc(NC(=S)N(Cc2cccnc2)Cc2ccco2)cc1	hERG rescue 6.0
CC(OC(=O)C(C)Oc1ccccc1)C(=O)Nc1ccc(S(=O)(=O)N2CCCCC2)cc1 (centres undefined)	none (no result: KCNK9 inh, KCNQ1 block, KCC2 mod, hERG rescue, KCNQ1 act)
O=C(NCc1ccc(F)cc1)C(Cc1ccccc1)n1cccc1 (centres undefined)	none
O=C1CN(/N=C/c2ccc([N+](=O)[O-])o2)C(=O)N1	none (no result: KCNK3 block)
CCC(C)(C)NC(=O)C(c1cccc(OC)c1)N(C(=O)c1ccn[nH]1)c1cccc(OC)c1 (centres undefined)	KCNQ1 block 8 (no result: KCC2 mod)
Cc1ccccc1N(C(=O)c1ccco1)C(C(=O)NC1CCCC1)c1cccnc1 (centres undefined)	none (no result: KCC2 mod)
O=C(CC1NC(=O)NC1=O)Nc1cccc2ccccc12 (centres undefined)	none
CCOCCN1CCN(c2c(CC)c(C)nc3cc(-c4cc(OC)cc(OC)c4)nn23)CC1	KCNK9 inh -7.2
Cc1onc(-c2ccccc2Cl)c1C(=O)Nc1nnc(-c2cccc([N+](=O)[O-])c2)s1	KCNQ1 block 11 (no result: KCC2 mod)
COC(=O)C1=C(C)NC(=O)NC1c1ccc2ccccc2c1 (centres undefined)	none (no result: KCC2 mod)
NC1=NC(=O)C2(COC(c3cccc([N+](=O)[O-])c3)OC2)S1 (centres undefined)	none
Cc1nn(C)c(C(=O)NC(=S)Nc2ccc([N+](=O)[O-])cc2)c1Cl	hERG rescue 43.1, KCNQ1 act 34 (no result: KCC2 mod)
CCc1nnc(NC(=O)c2cccc(C(=O)Nc3nnc(CC)s3)n2)s1	hERG rescue 4.9
CC(=O)c1cccc(NC(=S)NC(=O)c2ccc(Br)cc2)c1	none
O=[N+]([O-])c1cccc(S(=O)(=O)Nc2ccc(Cc3ccncc3)cc2)c1	none
COc1ccc(C/C(C)=N/NC(=S)Nc2ccc(C(C)C)cc2)cc1	none
Cc1cccc(-n2ncc3c(N4CC(C)CC(C)C4)ncnc32)c1 (centres undefined)	KCNK9 inh -7.15 (no result: KCC2 mod)
Nc1nc2n(n1)C(=O)CC(c1ccc(Cl)cc1)N2 (centres undefined)	hERG rescue 5.0
O=C(COC(=O)COc1cccc(F)c1)Nc1nc2ccccc2s1	none (no result: KCNK9 inh, KCNQ1 block, KCC2 mod, hERG rescue, KCNQ1 act)
